Only some compounds are listed: those with a hit (about 3.3% of all), similar ones and a draw of the others.
ABCG2 inh = human ABCG2 inhibition, ABCB1 as counter-screen | inhibition, % at 6.6 µM | Q9UNQ0 | IgMXP3 cells, JC-1 efflux, flow cytometry | 190,000 tested, 0.1% active;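 active means inhibition above 80%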
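Test system: IgMXP3 (ABCG2) plus far-red-tagged CCRF-Adr (ABCB1) cells / Amount: 3 million cells/mL in well / Reagent: JC-1 transporter substrate / Timing: 10 min compound exposure, 25 °C / Signal: flow cytometry, 530 nm JC-1 signal / Read-out: percent efflux inhibition, scaled nicardipine 100% to DMSO 0% / Benchmarks: nicardipine as high control, DMSO as low control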
PMI act satM6P = PMI (human) activation, high substrate; P34949; coupled PMI enzyme assay, resazurin fluorescence, 20 min; stronger effect = higher value; 1 = untreated enzyme, 0 = substrate-free blank; activation factor at 20 µM; 190,000 tested, 0.34% active;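 active means activation factor of 2 or more at 20 µM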
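Material: human phosphomannose isomerase with PGI, G6PDH, diaphorase coupling enzymes; amount: PMI at 15 ng/mL final; also added: Mannose-6-phosphate 1.0 mM (near-saturating) plus 0.22 mM NADP+; incubation: enzyme reaction with compound 20 min at room temperature; signal: resorufin fluorescence (Ex 544/Em 590 nm) from resazurin via diaphorase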
PMI act = phosphomannose isomerase (human) activation. P34949. purified human PMI, coupled resazurin fluorescence, 20 min; stronger effect = higher value; 1 = vehicle control, 0 substrate-free wells. activation factor at 20 µM. AID 1214. 190,000 tested, 0.005% active;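 active means activation factor of 2 or more at 20 µM, relative to plate controls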
KCC2 mod = modulates chloride dependent transport by human KCC2. KCC2 cells, thallium flux FluoZin-2 fluorescence. B-score of Tl+ flux slope (higher = more flux/activation; lower = inhibition) at 10 µM. 190,000 tested, 2.2% active. AID 1456;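 active means thallium flux slope and its plate-corrected score both differing from the plate sample mean at a set confidence after two filtering rounds, in either direction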;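 further: slope of fluorescence scaled to starting intensity during 10 to 20 s after thallium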
ABCB1 inh = human ABCB1 inhibition, ABCG2 as counter-screen; P08183; CCRF-Adr cells, JC-1 efflux, flow cytometry; inhibition, % at 6.6 µM; 190,000 tested, 0.067% active; in the data active means inhibition above about 40%;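 further: higher value means more JC-1 retained so stronger ABCB1 efflux block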
ROMK mod = modulates human ROMK potassium channel activity; AID 1918; P48048; 130,000 tested, 2% active; Tet-inducible ROMK, thallium flux fluorescence; actives lie on both sides; B-score at 10 µM;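 active means signal ratio slope over the read window, or its plate-corrected B-score, at least 3 SD from the plate mean, either direction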;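 further: B-score of the F/F0 ratio slope over 7 to 12 s after thallium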
Hits are given with their value.

What do the screens show for `N#Cc1nc(Cc2cccc3ccccc23)oc1NCCN1CCCCC1`?
ABCG2 inh: inactive; PMI act satM6P: inactive; PMI act: inactive; KCC2 mod: -4.3; ABCB1 inh: inactive; ROMK mod: -5.6

Results for Cc1ccc(-c2nc(CSCC(=O)NCCCN3CCOCC3)c(C)o2)cc1 ?
ABCG2 inh: inactive; PMI act satM6P: inactive; PMI act: inactive; KCC2 mod: inactive; ABCB1 inh: inactive; ROMK mod: inactive

What do the screens show for `CCn1c(=O)cc(C(F)(F)F)[nH]c1=S`?
ABCG2 inh: inactive; PMI act satM6P: inactive; PMI act: inactive; KCC2 mod: inactive; ABCB1 inh: inactive; ROMK mod: inactive

What do the screens show for `FC(F)(F)c1cccc(NC(=S)NNC(=S)Nc2cccc(C(F)(F)F)c2)c1`?
KCC2 mod: inactive

How did CCOC(=O)N1CCC(NC(=O)CCc2c(C)nc3c(c(C)nn3C(C)(C)C)c2C)CC1 do in these assays?
ABCG2 inh: inactive; PMI act satM6P: inactive; PMI act: inactive; KCC2 mod: inactive; ABCB1 inh: inactive

What do the screens show for `CCOc1ccccc1C(=O)Nc1cc(OC)ccc1OC`?
ABCG2 inh: 100; PMI act satM6P: inactive; PMI act: inactive; ABCB1 inh: inactive; ROMK mod: inactive

What do the screens show for `CC(=O)c1cccc(NC(=S)NC(=O)c2cccc(C)c2)c1`?
ABCG2 inh: inactive; PMI act satM6P: inactive; PMI act: inactive; KCC2 mod: 8.4; ABCB1 inh: inactive

What do the screens show for `COc1ccccc1C(=O)NNC(=S)NC(=O)c1sc2ccccc2c1Cl`?
ABCG2 inh: inactive; PMI act satM6P: inactive; PMI act: inactive; KCC2 mod: 20; ABCB1 inh: inactive

How did CCc1ccc(/C=C/C(=O)C2C(=O)c3ccccc3C2=O)cc1 do in these assays?
ABCG2 inh: inactive; PMI act satM6P: inactive; PMI act: inactive; KCC2 mod: 19; ABCB1 inh: inactive

How did Cc1cccc(NC(=S)c2nc3ccccc3s2)c1 do in these assays?
ABCG2 inh: inactive; PMI act satM6P: inactive; PMI act: inactive; KCC2 mod: 3.3; ABCB1 inh: inactive; ROMK mod: inactive

How did C/C(=N\NC(=O)c1cc(C)nc2ccccc12)c1cccs1 do in these assays?
KCC2 mod: inactive

How did Cc1nn2c(nc(N3CCCCC3)c3ccccc32)c1C=O do in these assays?
ABCG2 inh: inactive; PMI act satM6P: inactive; PMI act: inactive; KCC2 mod: inactive; ABCB1 inh: inactive; ROMK mod: inactive

How did COc1ccc(-c2nc(=S)c3c([nH]2)Oc2ccc(C)cc2C3)cc1O do in these assays?
ABCG2 inh: inactive; PMI act satM6P: 2.1; PMI act: inactive; KCC2 mod: inactive; ABCB1 inh: inactive; ROMK mod: inactive

Results for O=C(Nc1nnc(-c2ccccc2)o1)c1cc(Cl)sc1Cl ?
ABCG2 inh: inactive; PMI act satM6P: inactive; PMI act: inactive; KCC2 mod: 60; ABCB1 inh: inactive; ROMK mod: 2.3

How did Cc1ccc(C(C(=O)NC2CCCCC2)N(Cc2ccco2)C(=O)Cn2cnc3ccccc32)cc1 (centres undefined) do in these assays?
ABCG2 inh: inactive; PMI act satM6P: inactive; PMI act: inactive; KCC2 mod: inactive; ABCB1 inh: inactive; ROMK mod: -3.3

What do the screens show for `COc1cc(CCN2C(=O)N[C@@H](CCc3ccccc3)C(C(C)=O)=C2C)cc(OC)c1OC`?
ABCG2 inh: inactive; PMI act satM6P: inactive; PMI act: inactive; KCC2 mod: inactive; ABCB1 inh: inactive; ROMK mod: inactive

Results for CC(C(=O)Nc1ccccc1)N(c1cccc(Cl)c1)S(C)(=O)=O (centres undefined) ?
ABCG2 inh: inactive; PMI act satM6P: inactive; PMI act: inactive; KCC2 mod: inactive; ABCB1 inh: inactive; ROMK mod: inactive

How did CCOCCCNC(=S)N1CCCN(c2nc3cc(C)ccc3cc2C#N)CC1 do in these assays?
ABCG2 inh: inactive; PMI act satM6P: 2.3; PMI act: inactive; KCC2 mod: inactive; ABCB1 inh: inactive; ROMK mod: inactive

Results for Cc1nn(C)cc1CN(C)S(=O)(=O)c1cccc([N+](=O)[O-])c1 ?
ABCG2 inh: inactive; PMI act satM6P: inactive; PMI act: inactive; KCC2 mod: inactive; ABCB1 inh: inactive; ROMK mod: inactive

How did O=C(NC(=S)N(CCc1ccccc1)CCc1ccccc1)c1ccco1 do in these assays?
ABCG2 inh: inactive; PMI act satM6P: inactive; PMI act: inactive; KCC2 mod: 44; ABCB1 inh: inactive

What do the screens show for `OCC1(Cc2cccc(C(F)(F)F)c2)CCN(Cc2cc(F)cc(F)c2)CC1`?
ABCG2 inh: inactive; PMI act satM6P: inactive; PMI act: inactive; KCC2 mod: inactive; ABCB1 inh: inactive; ROMK mod: inactive

What do the screens show for `Cc1nn(-c2ccccc2)c2sc(C(=O)O)cc12`?
ABCG2 inh: inactive; PMI act satM6P: inactive; PMI act: inactive; KCC2 mod: inactive; ABCB1 inh: inactive; ROMK mod: inactive

How did Cc1ccc(-c2cc(C(=O)O)c3ccccc3n2)c(C)c1 do in these assays?
KCC2 mod: inactive

Results for CC(CCc1ccccc1)NC(=O)N1CCOCC1 (centres undefined) ?
ABCG2 inh: inactive; PMI act satM6P: inactive; PMI act: inactive; KCC2 mod: inactive; ROMK mod: inactive

Results for Cc1ccc(C)c(OCc2n[nH]c(=S)o2)c1 ?
KCC2 mod: inactive

Results for O=C(COc1ccc(Cl)cc1Cl)NC(=S)N1CCCc2ccccc21 ?
ABCG2 inh: inactive; PMI act satM6P: inactive; PMI act: inactive; KCC2 mod: 21; ABCB1 inh: inactive; ROMK mod: inactive

How did CC(C)Oc1cccc(C(=O)NC(=S)Nc2ccccc2)c1 do in these assays?
ABCG2 inh: inactive; PMI act satM6P: inactive; PMI act: inactive; KCC2 mod: 46; ABCB1 inh: inactive

Results for S=c1[nH]nc(CSc2nc3ccccc3s2)n1C1CCCCC1 ?
ABCG2 inh: inactive; PMI act satM6P: inactive; PMI act: inactive; KCC2 mod: 30; ABCB1 inh: inactive

What do the screens show for `Fc1ccc(CO/N=C2\CCCc3nonc32)cc1`?
ABCG2 inh: inactive; PMI act satM6P: inactive; PMI act: inactive; KCC2 mod: inactive; ABCB1 inh: inactive; ROMK mod: inactive

Results for O=[N+]([O-])c1ccc(N=Nc2c(Cl)cc(O)cc2Cl)cc1 ?
KCC2 mod: 7.5; ROMK mod: -8.8

What do the screens show for `COC(=O)CN1C(c2ccccc2)=Nc2ccc(Cl)cc2C1c1ccccc1` (centres undefined)?
ABCG2 inh: inactive; PMI act satM6P: inactive; PMI act: inactive; KCC2 mod: -4; ABCB1 inh: inactive; ROMK mod: -3.1

How did c1ccc(CCn2nnnc2CN2CCCc3ccccc32)cc1 do in these assays?
ABCG2 inh: inactive; PMI act satM6P: 2.1; PMI act: inactive; KCC2 mod: inactive; ABCB1 inh: inactive

What do the screens show for `O=C(/C=C/c1ccccc1Cl)c1ccccc(=O)c1O`?
ABCG2 inh: inactive; PMI act satM6P: inactive; PMI act: inactive; KCC2 mod: 31; ABCB1 inh: inactive; ROMK mod: -4.2

Screens (PubChem BioAssay)
